Measurements taken from ChEMBL document CHEMBL3124880, “4-(3-Chloro-5-(trifluoromethyl)pyridin-2-yl)-N-(4-methoxypyridin-2-yl)piperazine-1-carbothioamide (ML267), a potent inhibitor of bacterial phosphopantetheinyl transferase that attenuates secondary metabolism and thwarts bacterial growth” (J Med Chem, 2014).
Converted amounts (≈) assume the structure as drawn. The source made the active and inactive calls. The calls are words filed in the database; no cut-off is given here.

Columns and labels:
Bacillus subtilis [1] = test: Antibacterial activity against Bacillus subtilis OKB105 assessed as inhibition of surfactin production after 28 hrs by LC-MS analysis; format: functional, organism-based
Outline: (§1)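 B. subtilis OKB105 cultured with compound at 0.53 or 1.1 µg/mL against a vehicle control. Culture density and surfactin titer sampled periodically over 28 h.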

HepG2 = test: Cytotoxicity against human HepG2 cells assessed as cellular ATP content after 48 hrs by CellTiter-Glo assay; format: cell-based; conditions: HepG2, 48 h
Outline: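 HepG2 cells exposed to compound; viability read as cellular ATP by luciferase-coupled CellTiter-Glo.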

[2] = Chemical stability of the compound in HEPES buffer at room temperature measured over 48 hrs by LC/MS analysis; format: physicochemical
Outline: (§2)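 Compound held in aqueous media over pH 2–9 and in PBS and HEPES buffers, then monitored for degradation.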

Staphylococcus aureus [3] = test: Antibacterial activity against Staphylococcus aureus BK2395 assessed as growth inhibition in presence of calf serum; format: functional
Bacillus subtilis [4] = test: Antibacterial activity against Bacillus subtilis OKB105 assessed as growth inhibition at 1.7 ug/mL after 16 to 20 hrs by resazurin dye-based assay; format: functional, organism-based
Bacillus subtilis [5] = test: Antibacterial activity against Bacillus subtilis OKB105 assessed as inhibition of surfactin production at 1.1 ug/mL after 28 hrs by LC-MS analysis relative to vehicle-treated control; format: functional; conditions: OKB105, 28 h
Outline: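 B. subtilis OKB105 cultures grown with sublethal compound concentrations. Culture growth and surfactin titer measured periodically over 28 h; titer expressed relative to vehicle control.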

[6] = Chemical stability of the compound in aqueous media at pH 2 to 9 at room temperature measured over 5 hrs by LC/MS analysis; format: physicochemical; conditions: buffer, pH 2, 5 h; outline: as §2
Liver microsome [7] = test: Drug metabolism in human liver microsomes assessed as GSH adduct formation at 50 uM after 60 mins by LC-MS/MS analysis in presence of NADPH; format: ADME; conditions: 1 h
Bacillus subtilis [8] = test: Antibacterial activity against Bacillus subtilis 168 assessed as disruption of cell membrane integrity at 10 times MIC after 15 mins by Syto9/propidium iodide staining-based BacLight LIVE/DEAD microscopic analysis; format: functional, organism-based; conditions: subsp. subtilis str. 168
Bacillus subtilis [9] = test: Antibacterial activity against Bacillus subtilis OKB105 assessed as effect on cellular density at 0.53 to 1.1 ug/mL after 28 hrs; format: functional, organism-based; outline: as §1
Staphylococcus aureus [10] = test: Antibacterial activity against Staphylococcus aureus BK2395 in Swiss Webster mouse septicemia model assessed as increase in survival at 30 mg/kg, ip administered 4 to 48 hrs measured 3 times daily for 14 days relative to vehicle-treated control; format: functional, organism-based; set-up: dose 30 mg/kg
Outline: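 MRSA USA500 strain BK2395 used in a mouse sepsis model. Treated animals compared with vehicle, with vancomycin as a reference treatment; survival monitored.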

Staphylococcus aureus [11] = test: Antibacterial activity against methicillin-sensitive Staphylococcus aureus ATCC 6538 assessed as growth inhibition at 0.8 to 100 ug/mL after 16 to 20 hrs by resazurin dye-based assay; format: functional, organism-based
Outline: (§3)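 Broth microdilution. Test article from 1 μL DMSO in 50 μL cation-adjusted Mueller Hinton II (bacteria) or RPMI 1640 (fungi), plus ~1×10^3 cfu inoculum in the same medium. Incubated 16–20 h at 30–37 °C (48 h for fungi). MIC scored visually as the first well without growth; resazurin added for imaging.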

Candida albicans = test: Antifungal activity against fluconazole-resistant Candida albicans ATCC 96901 assessed as growth inhibition at 0.8 to 100 ug/mL after 48 hrs by resazurin dye-based assay; format: functional, organism-based
Outline: (§4)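 Broth microdilution. Inoculum from overnight liquid cultures or 2-day colonies, ~1 × 10^3 cfu per well. Compound in DMSO added to cation-adjusted Mueller Hinton II broth (bacteria) or RPMI 1640 (fungi). Incubated at 30–37 °C for 16–20 h, or 48 h for fungi.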

Staphylococcus aureus [12] = test: Antibacterial activity against community-acquired methicillin-resistant Staphylococcus aureus USA500 assessed as growth inhibition at 0.8 to 100 ug/mL after 16 to 20 hrs by resazurin dye-based assay; format: functional, organism-based; outline: as §4
[13] = Half life in CD-1 mouse at 3 mg/kg, iv; format: ADME, organism-based; set-up: dose 3 mg/kg, route intravenous; conditions: in vivo
Outline: (§5)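 Male CD1 mice, 6–8 weeks old. Dosed iv at 3 mg/kg or ip at 30 mg/kg as a solution in 5% DMSO/10% Solutol in water. Plasma sampled in triplicate at eight time points over 24 h.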

Escherichia coli [14] = test: Antibacterial activity against Escherichia coli BW25113 assessed as growth inhibition at 0.8 to 100 ug/mL after 16 to 20 hrs by resazurin dye-based assay; format: functional; outline: as §3
Escherichia coli [15] = test: Antibacterial activity against wild type Escherichia coli BW25113 assessed as growth inhibition at 1.8 to 250 ug/mL after 16 to 20 hrs by broth dilution method; format: functional
Outline: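 E. coli BW25113 (wild type) and JW0451 (ΔacrB) tested by broth dilution in cation-adjusted Mueller Hinton II, ~1×10^3 cfu, 16–20 h. Growth shown with resazurin. Checkerboard combination with the efflux inhibitor PAβN in the wild type.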

Staphylococcus aureus [16] = test: Antibacterial activity against Staphylococcus aureus BK2395 isolated from kidney of 30 mg/kg, ip compound-treated Swiss Webster mouse septicemia model assessed as growth inhibition; format: functional, organism-based; set-up: dose 30 mg/kg
Outline: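 Bacteria harvested from the kidneys of septic mice treated with vehicle or compound, five isolates taken per crude sample. MICs measured in parallel with the parental USA500 strain.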

[17] = Protein binding in plasma (unknown origin) by equilibrium dialysis; format: ADME, cell-free
Liver microsome [18] = test: Metabolic stability in mouse liver microsomes measured over 1 hr in absence of NADPH
[19] = Chemical stability of the compound in PBS buffer at room temperature measured over 48 hrs by LC/MS analysis; format: physicochemical; outline: as §2
[20] = Permeability of the compound by PAMPA; format: physicochemical
[21] = Cmax in CD-1 mouse at 30 mg/kg, ip; format: ADME, organism-based; set-up: dose 30 mg/kg, route intraperitoneal; conditions: in vivo; outline: as §5
[22] = AUC (infinity) in CD-1 mouse at 30 mg/kg, ip; format: ADME, organism-based; set-up: time infinity, dose 30 mg/kg, route intraperitoneal; conditions: plasma; outline: as §5
[23] = Metabolic stability in mouse liver microsomes measured over 1 hr in absence of NADPH; format: ADME, Microsome
Outline: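 Mouse liver microsomes incubated with compound without NADPH over 1 h.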

Bacillus subtilis [24] = test: Antibacterial activity against Bacillus subtilis HM489 assessed as growth inhibition at 1.7 ug/mL after 16 to 20 hrs by resazurin dye-based assay; format: functional, organism-based; outline: as §3
CYP2D6 = CYP2D6 (Homo sapiens, UniProt P10635); test: Inhibition of CYP2D6 (unknown origin) using dextromethorphan as substrate at 3 uM relative to control; format: ADME; conditions: probe dextromethorphan
CYP2D6, sequence (P10635 whole entry): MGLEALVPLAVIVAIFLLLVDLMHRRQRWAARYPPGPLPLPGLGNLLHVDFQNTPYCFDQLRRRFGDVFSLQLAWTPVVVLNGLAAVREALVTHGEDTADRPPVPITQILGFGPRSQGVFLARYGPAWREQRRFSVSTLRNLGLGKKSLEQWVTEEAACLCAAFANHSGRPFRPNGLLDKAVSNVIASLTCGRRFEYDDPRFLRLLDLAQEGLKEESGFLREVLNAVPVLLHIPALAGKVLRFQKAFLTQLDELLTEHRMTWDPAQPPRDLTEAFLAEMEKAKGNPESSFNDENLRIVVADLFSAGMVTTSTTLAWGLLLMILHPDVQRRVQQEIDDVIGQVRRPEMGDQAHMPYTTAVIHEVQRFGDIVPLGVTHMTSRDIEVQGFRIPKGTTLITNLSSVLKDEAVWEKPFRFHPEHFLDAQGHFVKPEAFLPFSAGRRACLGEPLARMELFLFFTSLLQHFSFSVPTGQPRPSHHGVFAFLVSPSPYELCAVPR
Outline: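 Compound at 3 μM co-incubated with CYP substrates: dextromethorphan for 2D6, 6β-hydroxytestosterone for 3A4. Percent inhibition reported; done at Pharmaron.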

[25] = Metabolic stability in mouse plasma at 2 hrs; format: ADME, cell-free; conditions: read-out: Stability
Outline: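 Compound incubated in mouse plasma; stability measured at 2 h (Pharmaron).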

[26] = Clearance in CD-1 mouse at 3 mg/kg, iv; format: ADME, organism-based; set-up: dose 3 mg/kg, route intravenous; conditions: in vivo; outline: as §5
Staphylococcus aureus [27] = test: Antibacterial activity against community-acquired methicillin-resistant Staphylococcus aureus BAA-1717 assessed as growth inhibition at 0.8 to 100 ug/mL after 16 to 20 hrs by resazurin dye-based assay; format: functional, organism-based; outline: as §4
Bacillus subtilis [28] = test: Antibacterial activity against Bacillus subtilis 168 assessed as growth inhibition after 16 to 20 hrs by resazurin dye-based assay; format: functional; conditions: subsp. subtilis str. 168; outline: as §3
[29] = Cmax in CD-1 mouse at 3 mg/kg, iv; format: ADME, organism-based; set-up: dose 3 mg/kg, route intravenous; conditions: in vivo; outline: as §5

COc1ccnc(NC(=S)N2CCN(c3ncc(C(F)(F)F)cc3Cl)CC2)c1
inhibition (Bacillus subtilis [1]): Dose-dependent effect
IC50 (HepG2): ≥ 114 µM
Stability [2]: Stable
MIC (Staphylococcus aureus [3]): > 57 µM
growth inhibition (GI) (Bacillus subtilis [4]): Active
inhibition at 1.1 µg/mL (Bacillus subtilis [5]): 41%
Stability [6]: Stable
Drug metabolism (Liver microsome [7]): Not Active
Activity (Bacillus subtilis [8]): inactive
Activity (Bacillus subtilis [9]): inactive
Activity (Staphylococcus aureus [10]): inactive
growth inhibition (GI) (Staphylococcus aureus [11]): Active
growth inhibition (GI) (Candida albicans): inactive
growth inhibition (GI) (Staphylococcus aureus [12]): Active
half-life [13]: 2.4 h
growth inhibition (GI) (Escherichia coli [14]): inactive
growth inhibition (GI) (Escherichia coli [15]): inactive
growth inhibition (GI) (Staphylococcus aureus [16]): Active
PPB [17]: 98.6%
Stability (Liver microsome [18]): Stable
Stability [19]: Stable
permeability [20]: 1120 ×10⁻⁶ cm/s
Cmax [21]: 17600 ng/mL
AUC(0-inf) [22]: 68900 ng·h/mL
Stability [23]: Stable
growth inhibition (GI) (Bacillus subtilis [24]): Active
inhibition at 3 µM (CYP2D6): 25%
remaining at 2 h [25]: 100%
clearance [26]: 7.2 mL/min/kg
growth inhibition (GI) (Staphylococcus aureus [27]): Active
MIC (Bacillus subtilis [28]): 2 µg/mL (≈ 4.63 µM)
Cmax [29]: 4110 ng/mL
